Paper PMC9393086 (Thrombosis and Haemostasis, 2022)

Key:
[1] = system: washed human platelets; test: Light transmission platelet aggregation; type: cell-based; details: for effect on platelet aggregation induced by 10 µM katacine: pretreatment 5 min, PRT-060318 1 µM, PP2 20 µM
Method in brief: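 Platelets came from citrated blood of healthy donors free of antiplatelet drugs for 14 days. They were washed from PRP with 0.2 µg/mL prostacyclin, resuspended in modified Tyrode's buffer pH 7.3 and rested 30 min at RT. Platelets (2 × 10^8/mL) were stirred at 1,200 rpm at 37°C and stimulated with test compound (1–30 µM). Pretreatment was 5 min at 37°C with PP2 20 µM, PRT-060318 1 µM, AYP1 10 µg/mL or 0.1% DMSO. Read-out was light transmission; three independent experiments, mean + SD.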

[2] = system: mouse platelet lysates; test: Protein tyrosine phosphorylation in mouse platelet lysates; type: cell-based; details: katacine 10 µM; 4x10^8 platelets/mL
[3] = system: mouse washed platelets; test: Mouse platelet aggregation; type: cell-based; details: katacine 10 µM; 2x10^8 platelets/mL
[4] = system: FcR γ-chain; test: FcR γ-chain phosphorylation, western blot of whole cell lysate; type: cell-based, human; details: katacine 10 µM, CRP 3 µg/mL
[5] = system: Syk Y525/526; test: Phospho-specific immunoblot of platelet lysates, Syk; type: cell-based, human; details: katacine 10 µM, rhodocytin 100 nM; 5 min; 9 µM eptifibatide
[6] = biological target: podoplanin–CLEC-2 interaction (Homo sapiens, UniProt Q9P126); test: ALPHA screen podoplanin–CLEC-2 interaction assay; type: binding
Sequence of podoplanin–CLEC-2 interaction (Q9P126 55-229): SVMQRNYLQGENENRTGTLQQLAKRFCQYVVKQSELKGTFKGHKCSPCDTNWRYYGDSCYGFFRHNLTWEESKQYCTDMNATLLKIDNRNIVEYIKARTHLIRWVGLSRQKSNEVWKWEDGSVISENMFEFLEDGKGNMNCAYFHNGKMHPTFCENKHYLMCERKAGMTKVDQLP
Method in brief: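 Biotinylated human podoplanin–rabbit Fc (50 nM) plus human CLEC-2 extracellular domain (Ser55–Pro229)–6xHis (250 nM), both expressed in HEK293T and purified, incubated with test compound (vehicle 0.1% v/v DMSO) 30 min at 4°C. Then 40 µg/mL streptavidin donor beads, 30 min at RT in the dark, then 40 µg/mL nickel acceptor beads, 60 min at RT in the dark. ALPHA signal read; false positives excluded by TruHits counter-screen; IC50 from concentration series.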

[7] = system: CLEC-2; test: Immunoprecipitation of CLEC-2 and 4G10 western blot; type: cell-based, human; details: katacine 10 µM, rhodocytin 100 nM
Method in brief: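 Platelets (4 × 10^8/mL, 9 µM eptifibatide) were stimulated 5 min at 37°C, stirring at 1,200 rpm, with test compound, rhodocytin or vehicle. Lysis was in NP-40 buffer with protease inhibitors and orthovanadate, pH 7.5. Lysates were precleared on Sepharose, then incubated 30 min with 2 µg anti-CLEC-2 antibody AYP1 and captured for 60 min. Immunoprecipitates were blotted with 4G10; signal was expressed as fold over vehicle.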

[8] = system: LAT Y200; test: Phospho-specific immunoblot of platelet lysates, LAT; type: cell-based, human; details: katacine 10 µM, rhodocytin 100 nM; 5 min; 9 µM eptifibatide

In the case of `CC(C)(C)n1nc(-c2ccc(Cl)cc2)c2c(N)ncnc21` [PP2, reference compound], the “effect on platelet aggregation induced by 10 µM katacine” value [1] is reported as “completely blocked”.

In the case of `Cc1cccc(Nc2nc(N[C@@H]3CCCC[C@@H]3N)ncc2C(N)=O)c1` [PRT-060318, reference compound], the “effect on platelet aggregation induced by 10 µM katacine” value [1] is reported as “completely blocked”.

In the case of `Oc1cc(O)c2c(c1)O[C@H](c1cc(O)c(O)c(O)c1)[C@H](O)[C@H]2c1c(O)cc(O)c2c1O[C@H](c1cc(O)c(O)c(O)c1)[C@H](O)[C@H]2c1c(O)cc(O)c2c1O[C@H](c1cc(O)c(O)c(O)c1)[C@H](O)C2` [katacine, Katacine], the “protein tyrosine phosphorylation in mouse platelets” value [2] is reported as “did not observe”, the “platelet aggregation in mouse platelets” value [3] is reported as “did not observe platelet aggregation” and the “phosphorylation of FcR γ-chain” value [4] is reported as “did not stimulate an increase”. For the same molecule, the “platelet aggregation, concentration–response” value ([1]; at 5 μM and below) was “no response”, the “platelet aggregation, concentration–response” value ([1]; at 10 and 30 μM) was “maximal aggregation” and the platelet aggregation ([1]; katacine 10 µM, washed platelets 2 × 10^8/mL) was 77.7 ± 9%. The “increase in phosphorylation of Syk Y525/526 relative to vehicle” value [5] was 4.5 ± 0.9 fold, the IC50 [6] was 2700 nM and the “increase in phosphorylation levels of CLEC-2 relative to vehicle” value [7] was 6.6 ± 4.6 fold. The “increase in phosphorylation of LAT Y200 relative to vehicle” value [8] was 18.8 ± 5.9 fold.

`O=C(O)c1cc(O)c2c(c1)[C@H]([C@H]1c3cc(C(=O)O)cc(O)c3C(=O)c3c(O[C@@H]4O[C@H](CO)[C@@H](O)[C@H](O)[C@H]4O)cccc31)c1cccc(O[C@@H]3O[C@H](CO)[C@@H](O)[C@H](O)[C@H]3O)c1C2=O` [sennoside A, Sennoside A] was tested, and the “effect on platelet aggregation” value ([1]; 10 and 30 µM, data not shown) was “no effect”, the “effect on the platelet aggregation response to rhodocytin” value ([1]; 10 and 30 µM, rhodocytin 100 nM, data not shown) was “no effect” and the IC50 [6] was 1300 nM.
